Experimental findings from ChEMBL document CHEMBL3611989, “Discovery and characterization of aryl isonitriles as a new class of compounds versus methicillin- and vancomycin-resistant Staphylococcus aureus” (Eur J Med Chem, 2015) are described below.

In general, MIC refers to the smallest concentration in the dilution series that meets the test's criterion for growth inhibition.

Data set [1] concerns Staphylococcus aureus. Kind of data set: Antimicrobial activity against methicillin-resistant Staphylococcus aureus USA100 assessed as reduction in bacterial growth incubated for 18 to 20 hrs at 37 degC by broth microdilution method. The class given is functional. The procedure, abridged: (§1)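 Modified CLSI broth microdilution. Bacterial suspension of about 1 × 10^5 CFU/mL in tryptic soy broth. Each agent was added in triplicate to the first row and serially diluted down the plate. Plates were incubated at 37 °C for 18-20 h. MIC was read as the lowest concentration with no visible growth.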
Background: Dilution methods test growth across graded concentrations, often in twofold steps.

Data set [2] relates to Staphylococcus aureus. Kind of data set: Antimicrobial activity against vancomycin-intermediate-resistant Staphylococcus aureus NRS1 assessed as reduction in bacterial growth incubated for 18 to 20 hrs at 37 degC by broth microdilution method. The class given is functional. Summed up:
as §1

Data set [3] has as its system Staphylococcus aureus. Kind of data set: Antimicrobial activity against methicillin-resistant Staphylococcus aureus NRS119 assessed as reduction in bacterial growth incubated for 18 to 20 hrs at 37 degC by broth microdilution method. The class given is functional. The procedure, abridged: as §1
In data set [4] the test system is Staphylococcus aureus. Kind of data set: Antimicrobial activity against methicillin-resistant Staphylococcus aureus USA700 assessed as reduction in bacterial growth incubated for 18 to 20 hrs at 37 degC by broth microdilution method. The class given is functional. The procedure, abridged:
as §1

Data set [5] deals with Staphylococcus aureus. Nature of the data set: Antimicrobial activity against methicillin-resistant Staphylococcus aureus USA200 assessed as reduction in bacterial growth incubated for 18 to 20 hrs at 37 degC by broth microdilution method. The format is functional. Summed up:
as §1

The test system of data set [6] is Staphylococcus aureus. Nature of the data set: Antimicrobial activity against vancomycin-resistant Staphylococcus aureus VRS2 assessed as reduction in bacterial growth incubated for 18 to 20 hrs at 37 degC by broth microdilution method. The class given is functional. The procedure, abridged:
as §1

In data set [7] the test system is Staphylococcus aureus. Nature of the data set: Antimicrobial activity against methicillin-resistant Staphylococcus aureus USA300 assessed as reduction in bacterial growth incubated for 18 to 20 hrs at 37 degC by broth microdilution method. The format is functional. Summed up:
as §1

The subject of data set [8] is J774. The format is cell-based. To be noted: mouse, j774, 2 h, 128 µM.
Data set [9] concerns Staphylococcus aureus. Kind of data set: Antimicrobial activity against methicillin-resistant Staphylococcus aureus USA500 assessed as reduction in bacterial growth incubated for 18 to 20 hrs at 37 degC by broth microdilution method. The format is functional. The procedure, abridged:
as §1

Data set [10] relates to Staphylococcus aureus. Kind of data set: Antimicrobial activity against methicillin-sensitive Staphylococcus aureus NRS72 assessed as reduction in bacterial growth incubated for 18 to 20 hrs at 37 degC by broth microdilution method. The format is functional. Summed up:
as §1

In data set [11] the test system is J774. Nature of the data set: Cytotoxicity against mouse J774 cells assessed as reduction in cell viability at 64 uM incubated for 2 hrs by MTS assay. To be noted: j774, 2 h. The class given is cell-based. Summed up: (§2)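 Murine J774 macrophages grown in DMEM with 10% FBS at 37 °C, 5% CO2. Compounds were tested in triplicate at 16, 32, 64 and 128 μM for 2 h, with DMSO-matched vehicle controls. MTS reagent was then added and absorbance read at OD490. Viability is given as percent of DMSO-treated cells (mean of triplicate ± standard deviation), compared by paired t-test (P < 0.05).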
For orientation: Tetrazolium dyes change colour on reduction, which living cells bring about.

The subject of data set [12] is J774. Nature of the data set: Cytotoxicity against mouse J774 cells assessed as reduction in cell viability at 32 uM incubated for 2 hrs by MTS assay. The class given is cell-based. To be noted: j774, 2 h. The procedure, abridged: as §2

Structures are written as SMILES. In brackets after ≈: the same amount, converted by molar mass.

On to `[C-]#[N+]c1ccccc1/C=C/c1cccnc1`, for which the minimal inhibitory concentration (MIC) in data set [1] stood at 32 µM (≈ 6.6 µg/mL); in data set [2], 64 µM (≈ 13.2 µg/mL); in data set [3], 64 µM (≈ 13.2 µg/mL); in [4] it was 32 µM (≈ 6.6 µg/mL); in data set [5], 32 µM (≈ 6.6 µg/mL); in [6], 32 µM (≈ 6.6 µg/mL). Besides, the results for the minimum inhibitory concentration (MIC) in data set [7], in data set [9] and in [10] were 16 µM (≈ 3.3 µg/mL), 32 µM (≈ 6.6 µg/mL) and 64 µM (≈ 13.2 µg/mL), respectively. The Activity entry in [8], in data set [11] and in data set [12] was “Non-toxic” throughout.

Consider `[C-]#[N+]c1ccccc1/C=C/c1ccccc1F`, for which the minimum inhibitory concentration (MIC) in data set [1] came to 8 µM (≈ 1.79 µg/mL); in data set [2], 4 µM (≈ 0.893 µg/mL); in data set [3], 32 µM (≈ 7.14 µg/mL); in data set [4] it was 8 µM (≈ 1.79 µg/mL); in [5] it was 2 µM (≈ 0.446 µg/mL); in [6], 32 µM (≈ 7.14 µg/mL). Also, the minimal inhibitory concentration (MIC) turned out to be 16 µM (≈ 3.57 µg/mL) in [7], 16 µM (≈ 3.57 µg/mL) in [9] and 4 µM (≈ 0.893 µg/mL) in data set [10]. Also, the Activity entry in data set [8] is “Toxic”; in data set [11], “Non-toxic”; in [12], “Non-toxic”.

Take `[C-]#[N+]c1cccc(/C=C/c2ccccc2)c1`: the MIC in data set [1] amounted to 32 µM (≈ 6.57 µg/mL); in data set [2], 32 µM (≈ 6.57 µg/mL); in [3], 64 µM (≈ 13.1 µg/mL); in data set [4] it was 16 µM (≈ 3.28 µg/mL); in data set [5] it was 32 µM (≈ 6.57 µg/mL); in data set [6], 32 µM (≈ 6.57 µg/mL). The MIC in [7] was 16 µM (≈ 3.28 µg/mL); in data set [9], greater than 128 µM; in data set [10], 16 µM (≈ 3.28 µg/mL). For the same compound, the Activity result is recorded as “Toxic” in data set [8], “Non-toxic” in data set [11] and “Non-toxic” in data set [12].

For `[C-]#[N+]c1ccc(/C=C/c2ccccc2)cc1`, the MIC is 4 µM (≈ 0.821 µg/mL) in data set [1]; greater than 128 µM in data set [2]; greater than 128 µM in [3]; 64 µM (≈ 13.1 µg/mL) in data set [4]; 32 µM (≈ 6.57 µg/mL) in data set [5]; greater than 128 µM in [6]. Also, the minimal inhibitory concentration (MIC) in data set [7] was found to be 4 µM (≈ 0.821 µg/mL); in [9], 16 µM (≈ 3.28 µg/mL); in data set [10] it was 4 µM (≈ 0.821 µg/mL). Moreover, the Activity entry in [8], in data set [11] and in data set [12] was “Non-toxic” in each case.

Take `[C-]#[N+]c1ccccc1/C=C/c1cccc(OC)c1`: the minimal inhibitory concentration (MIC) is 8 µM (≈ 1.88 µg/mL) in [1]; 4 µM (≈ 0.941 µg/mL) in data set [2]; 32 µM (≈ 7.53 µg/mL) in data set [3]; 16 µM (≈ 3.76 µg/mL) in [4]; 4 µM (≈ 0.941 µg/mL) in [5]; 32 µM (≈ 7.53 µg/mL) in data set [6]. The values for the MIC in data set [7], in data set [9] and in data set [10] were 16 µM (≈ 3.76 µg/mL), 32 µM (≈ 7.53 µg/mL) and 8 µM (≈ 1.88 µg/mL), respectively. Moreover, the Activity entry in data set [8], in [11] and in data set [12] was “Non-toxic” each time.

Consider `[C-]#[N+]c1ccccc1/C=C/c1ccc(C)cc1`, for which the MIC in data set [1] was 4 µM (≈ 0.877 µg/mL); in data set [2], 4 µM (≈ 0.877 µg/mL); in data set [3], 64 µM (≈ 14 µg/mL); in data set [4], 8 µM (≈ 1.75 µg/mL); in data set [5], 4 µM (≈ 0.877 µg/mL); in data set [6], 32 µM (≈ 7.02 µg/mL). Moreover, the results for the MIC in [7], in data set [9] and in data set [10] were 16 µM (≈ 3.51 µg/mL), 32 µM (≈ 7.02 µg/mL) and 16 µM (≈ 3.51 µg/mL), respectively. Moreover, the Activity result in [8] was “Toxic”; in data set [11], “Non-toxic”; in [12] it was “Non-toxic”.

Consider `[C-]#[N+]c1ccccc1/C=C/c1ccc(OC)cc1`, for which the minimum inhibitory concentration (MIC) came out at 8 µM (≈ 1.88 µg/mL) in data set [1]; 4 µM (≈ 0.941 µg/mL) in data set [2]; 32 µM (≈ 7.53 µg/mL) in data set [3]; 8 µM (≈ 1.88 µg/mL) in data set [4]; 2 µM (≈ 0.471 µg/mL) in data set [5]; 32 µM (≈ 7.53 µg/mL) in data set [6]. Further, the MIC in data set [7] is 16 µM (≈ 3.76 µg/mL); in data set [9] it was greater than 128 µM; in [10], 4 µM (≈ 0.941 µg/mL). In addition, the Activity result is reported as “Toxic” in [8], “Non-toxic” in data set [11] and “Non-toxic” in [12].

As to `[C-]#[N+]c1ccccc1/C=C(\CC)c1ccc(OC)cc1`, the MIC in data set [2] is 4 µM (≈ 1.05 µg/mL); in data set [3], greater than 128 µM; in [4], 4 µM (≈ 1.05 µg/mL); in data set [6], 8 µM (≈ 2.11 µg/mL); in [7], 16 µM (≈ 4.21 µg/mL). The Activity entry is on record as “Toxic” in [8], “Toxic” in data set [11] and “Non-toxic” in [12].

As for `[C-]#[N+]c1ccc(/C=C/c2cccnc2)cc1`, the MIC in [1] was found to be 16 µM (≈ 3.3 µg/mL); in data set [2], 32 µM (≈ 6.6 µg/mL); in [3], 64 µM (≈ 13.2 µg/mL); in data set [4] it was 16 µM (≈ 3.3 µg/mL); in [5], 32 µM (≈ 6.6 µg/mL); in [6], 8 µM (≈ 1.65 µg/mL). Besides, the MIC came to 32 µM (≈ 6.6 µg/mL) in data set [9] and 16 µM (≈ 3.3 µg/mL) in [10]. For the same compound, the results for the Activity entry in data set [8], in data set [11] and in [12] were “Toxic”, “Non-toxic” and “Non-toxic”, respectively.
